The results in this text go back to ChEMBL document CHEMBL4371052, “Diarylcarbonates are a new class of deubiquitinating enzyme inhibitor” (Bioorg Med Chem Lett, 2019).

The target of experiment [1] is T1, Ubiquitin carboxyl-terminal hydrolase 19 (Homo sapiens) (UniProt O94966).
T1 sequence (whole entry): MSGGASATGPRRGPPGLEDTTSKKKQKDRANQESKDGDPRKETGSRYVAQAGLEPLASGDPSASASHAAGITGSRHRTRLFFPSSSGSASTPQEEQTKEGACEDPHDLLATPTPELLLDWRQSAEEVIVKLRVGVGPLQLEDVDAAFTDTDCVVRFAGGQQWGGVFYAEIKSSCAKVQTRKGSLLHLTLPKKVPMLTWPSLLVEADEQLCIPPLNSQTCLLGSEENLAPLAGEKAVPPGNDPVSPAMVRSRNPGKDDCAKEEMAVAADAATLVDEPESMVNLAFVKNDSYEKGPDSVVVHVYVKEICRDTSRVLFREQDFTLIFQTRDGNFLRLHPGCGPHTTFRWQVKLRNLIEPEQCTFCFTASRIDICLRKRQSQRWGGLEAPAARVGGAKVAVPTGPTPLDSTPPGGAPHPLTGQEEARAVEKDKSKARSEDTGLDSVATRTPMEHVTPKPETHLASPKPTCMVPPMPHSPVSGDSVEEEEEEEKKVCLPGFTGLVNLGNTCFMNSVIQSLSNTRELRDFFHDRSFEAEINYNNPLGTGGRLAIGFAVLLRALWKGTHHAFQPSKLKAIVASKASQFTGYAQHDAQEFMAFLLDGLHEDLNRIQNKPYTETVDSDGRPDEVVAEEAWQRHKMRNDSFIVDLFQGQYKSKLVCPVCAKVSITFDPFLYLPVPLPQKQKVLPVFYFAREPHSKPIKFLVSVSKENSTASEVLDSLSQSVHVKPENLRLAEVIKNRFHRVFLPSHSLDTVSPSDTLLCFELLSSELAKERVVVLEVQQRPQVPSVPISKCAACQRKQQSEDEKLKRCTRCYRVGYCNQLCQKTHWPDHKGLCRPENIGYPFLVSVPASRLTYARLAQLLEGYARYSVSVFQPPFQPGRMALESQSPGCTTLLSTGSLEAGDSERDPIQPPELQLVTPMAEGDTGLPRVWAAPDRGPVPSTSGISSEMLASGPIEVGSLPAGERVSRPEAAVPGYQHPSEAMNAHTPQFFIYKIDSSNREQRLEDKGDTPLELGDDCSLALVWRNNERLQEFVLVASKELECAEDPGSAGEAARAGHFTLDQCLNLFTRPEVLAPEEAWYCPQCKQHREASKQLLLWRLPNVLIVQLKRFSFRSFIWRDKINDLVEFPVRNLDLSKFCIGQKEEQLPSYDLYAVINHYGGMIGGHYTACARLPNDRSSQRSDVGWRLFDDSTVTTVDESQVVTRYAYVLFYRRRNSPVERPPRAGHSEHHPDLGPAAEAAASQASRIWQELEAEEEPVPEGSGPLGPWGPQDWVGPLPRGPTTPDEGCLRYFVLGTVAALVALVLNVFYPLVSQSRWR
As to the kind of experiment: Inhibition of USP19 in HEK293T cell lysates at 25 uM using HA-tagged vinyl-sulfone as substrate preincubated for 19 to 60 mins followed by substrate addition and measured after 19 to 25 mins by Western blot analysis. The settings on record: Lysate. The experiment is classed as subcellular. In general terms: A western blot detects proteins with antibodies after separation by electrophoresis.

Experiment [2] has as its target Ubiquitin carboxyl-terminal hydrolase 7 (Homo sapiens) (UniProt Q93009). Description: Inhibition of USP7 in HEK293T cell lysates at 25 uM using HA-tagged vinyl-sulfone as substrate preincubated for 19 to 60 mins followed by substrate addition and measured after 19 to 25 mins by Western blot analysis. Particulars: Lysate. The experiment is classed as subcellular.
Experiment [3] concerns the target Ubiquitin carboxyl-terminal hydrolase isozyme L1 (Homo sapiens) (UniProt P09936). As to the kind of experiment: Inhibition of UCHL1 in HEK293T cell lysates at 25 uM using HA-tagged vinyl-sulfone as substrate preincubated for 19 to 60 mins followed by substrate addition and measured after 19 to 25 mins by Western blot analysis. The experiment is classed as subcellular. The settings on record: Lysate.

In experiment [4] the target is Ubiquitin carboxyl-terminal hydrolase 7 (Homo sapiens) (UniProt Q93009). As to the kind of experiment: Inhibition of USP7 in HEK293T cell lysates assessed as ratio of HA-Ub-VS modified USP7 to total USP7 at 50 uM using HA-Ub vinyl-sulfone as substrate preincubated for 19 to 60 mins followed by substrate addition and measured after 19 to 25 mins by Western blot analysis (reference value: 0.5). The experiment is classed as subcellular. The settings on record: Lysate. The method in brief:
(§1)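 HEK 293T lysate incubated with compound, then treated with HA-Ub-VS. Samples were run on SDS-PAGE and blotted with anti-USP7, and the probe-modified USP7 band was distinguished from unmodified USP7.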

Experiment [5] shares this target. As to the kind of experiment: Inhibition of USP7 in HEK293T cell lysates assessed as ratio of HA-Ub-VS modified USP7 to total USP7 at 100 uM using HA-Ub vinyl-sulfone as substrate preincubated for 19 to 60 mins followed by substrate addition and measured after 19 to 25 mins by Western blot analysis (reference value: 0.5). The format is subcellular. Particulars: Lysate. The method in brief: as §1

For experiment [6], the target named is Ubiquitin carboxyl-terminal hydrolase isozyme L5 (Homo sapiens) (UniProt Q9Y5K5). As to the kind of experiment: Inhibition of UCHL5 in HEK293T cell lysates at 25 uM using HA-tagged vinyl-sulfone as substrate measured after 2 to 30 mins by Western blot analysis. The experiment is classed as subcellular. The settings on record: Lysate. The essentials:
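HEK 293T lysate (1.5 mg/ml) given compound (25 μM) or DMSO at the same time as HA-Ub-VS (1.5 μM). Aliquots withdrawn over time were run on SDS-PAGE and immunoblotted for HA.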

Experiment [7] concerns the target Ubiquitin carboxyl-terminal hydrolase isozyme L1 (Homo sapiens) (UniProt P09936). Description: Inhibition of UCHL1 in HEK293T cell lysates assessed as enzyme recovery at 250 uM using HA-tagged vinyl-sulfone as substrate […] followed by 10-fold dilution and subsequent substrate addition measured within 15 mins by Western blot analysis. The experiment is classed as subcellular. Particulars: Lysate.

Experiment [8] has as its target Ubiquitin carboxyl-terminal hydrolase 9X (Homo sapiens) (UniProt Q93008). Description: Inhibition of recombinant His6-tagged USP9x catalytic domain (unknown origin) assessed as association constant using Ub-AMC as substrate by fluorescence assay.
Experiment [9] deals with 26S proteasome (Homo sapiens) (UniProt Q99460+P49721+P20618+P28074+P28062+P28065+P28072+O00487+P25786+P25787+P25788+P25789+P28066+P60900+O14818+Q8TAA3+P40306+A5LHX3+P49720+P28070+Q99436+Q16186+P35998+P62191+P43686+P62333+P17980+P62195+Q13200+O43242+O00232+O00231+Q15008+P51665+Q9UNM6+P55036+P48556+P60896). Description: Inhibition of 26S proteasome in HEK293T cells expressing GFP-fused Ub G76V mutant assessed as increase in GFP fluorescence. The experiment is classed as cell-based. The essentials:
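HEK 293T cells expressing G76V Ub-GFP, a fusion uncleavable by DUBs that reports ubiquitin-proteasome flux, treated with compound. GFP fluorescence was the read-out, with bortezomib as proteasome-inhibitor reference.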

In experiment [10] the test system is K562. Description: Inhibition of deubiquitinase in human K562 cells assessed as accumulation of K48-linked HMW-Ub protein at 50 uM measured after 2 hrs by Western blot analysis. The experiment is classed as cell-based. The essentials:
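K562 cells exposed to compound at 50 μM for 2 h; K48-linked ubiquitin accumulation read by immunoblotting.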

The target in experiment [11] is Ubiquitin carboxyl-terminal hydrolase 7 (Homo sapiens) (UniProt Q93009). Description: Inhibition of USP7 in human MCF7 cells assessed as increase in p53 expression at 25 uM after 4 hrs by Western blot analysis. The experiment is classed as cell-based. The essentials: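 MCF7 cells treated with compound for 4 h. Mdm2, p53 and p21 levels were determined by immunoblotting.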
Ubiquitin carboxyl-terminal hydrolase 7 (Homo sapiens), sequence (Q93009 whole entry, looked up): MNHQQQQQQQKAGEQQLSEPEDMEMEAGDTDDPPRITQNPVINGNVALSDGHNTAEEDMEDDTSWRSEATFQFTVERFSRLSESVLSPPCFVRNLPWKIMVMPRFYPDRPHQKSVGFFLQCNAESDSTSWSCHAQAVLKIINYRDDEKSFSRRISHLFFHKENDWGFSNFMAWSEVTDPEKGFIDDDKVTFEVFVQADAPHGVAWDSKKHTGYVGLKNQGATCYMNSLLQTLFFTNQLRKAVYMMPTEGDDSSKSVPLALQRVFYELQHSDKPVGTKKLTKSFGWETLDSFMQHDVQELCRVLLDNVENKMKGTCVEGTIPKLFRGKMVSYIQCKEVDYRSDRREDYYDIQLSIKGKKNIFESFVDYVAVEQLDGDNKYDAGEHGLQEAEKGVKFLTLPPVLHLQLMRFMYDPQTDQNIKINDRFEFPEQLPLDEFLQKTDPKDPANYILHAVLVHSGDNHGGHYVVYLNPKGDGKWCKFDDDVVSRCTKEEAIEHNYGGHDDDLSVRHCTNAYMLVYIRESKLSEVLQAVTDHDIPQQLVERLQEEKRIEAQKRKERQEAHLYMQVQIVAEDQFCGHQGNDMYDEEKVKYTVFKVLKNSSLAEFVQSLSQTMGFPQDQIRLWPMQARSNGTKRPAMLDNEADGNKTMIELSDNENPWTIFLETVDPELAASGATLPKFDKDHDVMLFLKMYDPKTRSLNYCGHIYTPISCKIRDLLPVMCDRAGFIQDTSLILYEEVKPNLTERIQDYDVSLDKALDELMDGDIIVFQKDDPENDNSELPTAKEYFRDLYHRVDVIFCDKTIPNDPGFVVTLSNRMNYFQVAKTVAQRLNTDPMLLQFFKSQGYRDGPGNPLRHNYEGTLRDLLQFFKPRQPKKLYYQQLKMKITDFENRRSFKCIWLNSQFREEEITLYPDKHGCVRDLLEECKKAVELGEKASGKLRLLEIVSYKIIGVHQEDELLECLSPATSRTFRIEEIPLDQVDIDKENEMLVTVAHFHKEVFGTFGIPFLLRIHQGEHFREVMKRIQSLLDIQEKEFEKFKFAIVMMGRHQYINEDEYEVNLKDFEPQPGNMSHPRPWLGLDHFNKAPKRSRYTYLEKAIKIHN

The structures appear in SMILES notation. The source made the active and inactive calls. The calls are words filed in the database; no cut-off is given here.

Ubiquitin carboxyl-terminal hydrolase isozyme L1 (Homo sapiens), sequence (P09936 whole entry, looked up): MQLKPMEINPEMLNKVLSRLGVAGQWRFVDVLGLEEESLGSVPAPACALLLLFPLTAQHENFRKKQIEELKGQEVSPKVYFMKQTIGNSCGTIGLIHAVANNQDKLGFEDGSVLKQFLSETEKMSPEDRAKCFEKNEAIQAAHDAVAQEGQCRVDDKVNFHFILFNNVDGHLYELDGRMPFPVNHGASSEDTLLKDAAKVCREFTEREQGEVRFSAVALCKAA
Ubiquitin carboxyl-terminal hydrolase isozyme L5 (Homo sapiens), sequence (Q9Y5K5 whole entry): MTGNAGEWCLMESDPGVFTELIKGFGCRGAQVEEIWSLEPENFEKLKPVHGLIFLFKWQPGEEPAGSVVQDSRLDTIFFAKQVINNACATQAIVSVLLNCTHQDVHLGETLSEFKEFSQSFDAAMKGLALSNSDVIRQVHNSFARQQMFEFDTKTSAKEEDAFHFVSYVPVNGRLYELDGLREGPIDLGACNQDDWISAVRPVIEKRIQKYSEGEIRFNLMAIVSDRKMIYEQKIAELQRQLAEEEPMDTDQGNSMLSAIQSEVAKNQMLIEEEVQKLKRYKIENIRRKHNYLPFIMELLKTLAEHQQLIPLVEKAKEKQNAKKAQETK
Ubiquitin carboxyl-terminal hydrolase 9X (Homo sapiens), sequence (Q93008 whole entry, the tested form may be a part): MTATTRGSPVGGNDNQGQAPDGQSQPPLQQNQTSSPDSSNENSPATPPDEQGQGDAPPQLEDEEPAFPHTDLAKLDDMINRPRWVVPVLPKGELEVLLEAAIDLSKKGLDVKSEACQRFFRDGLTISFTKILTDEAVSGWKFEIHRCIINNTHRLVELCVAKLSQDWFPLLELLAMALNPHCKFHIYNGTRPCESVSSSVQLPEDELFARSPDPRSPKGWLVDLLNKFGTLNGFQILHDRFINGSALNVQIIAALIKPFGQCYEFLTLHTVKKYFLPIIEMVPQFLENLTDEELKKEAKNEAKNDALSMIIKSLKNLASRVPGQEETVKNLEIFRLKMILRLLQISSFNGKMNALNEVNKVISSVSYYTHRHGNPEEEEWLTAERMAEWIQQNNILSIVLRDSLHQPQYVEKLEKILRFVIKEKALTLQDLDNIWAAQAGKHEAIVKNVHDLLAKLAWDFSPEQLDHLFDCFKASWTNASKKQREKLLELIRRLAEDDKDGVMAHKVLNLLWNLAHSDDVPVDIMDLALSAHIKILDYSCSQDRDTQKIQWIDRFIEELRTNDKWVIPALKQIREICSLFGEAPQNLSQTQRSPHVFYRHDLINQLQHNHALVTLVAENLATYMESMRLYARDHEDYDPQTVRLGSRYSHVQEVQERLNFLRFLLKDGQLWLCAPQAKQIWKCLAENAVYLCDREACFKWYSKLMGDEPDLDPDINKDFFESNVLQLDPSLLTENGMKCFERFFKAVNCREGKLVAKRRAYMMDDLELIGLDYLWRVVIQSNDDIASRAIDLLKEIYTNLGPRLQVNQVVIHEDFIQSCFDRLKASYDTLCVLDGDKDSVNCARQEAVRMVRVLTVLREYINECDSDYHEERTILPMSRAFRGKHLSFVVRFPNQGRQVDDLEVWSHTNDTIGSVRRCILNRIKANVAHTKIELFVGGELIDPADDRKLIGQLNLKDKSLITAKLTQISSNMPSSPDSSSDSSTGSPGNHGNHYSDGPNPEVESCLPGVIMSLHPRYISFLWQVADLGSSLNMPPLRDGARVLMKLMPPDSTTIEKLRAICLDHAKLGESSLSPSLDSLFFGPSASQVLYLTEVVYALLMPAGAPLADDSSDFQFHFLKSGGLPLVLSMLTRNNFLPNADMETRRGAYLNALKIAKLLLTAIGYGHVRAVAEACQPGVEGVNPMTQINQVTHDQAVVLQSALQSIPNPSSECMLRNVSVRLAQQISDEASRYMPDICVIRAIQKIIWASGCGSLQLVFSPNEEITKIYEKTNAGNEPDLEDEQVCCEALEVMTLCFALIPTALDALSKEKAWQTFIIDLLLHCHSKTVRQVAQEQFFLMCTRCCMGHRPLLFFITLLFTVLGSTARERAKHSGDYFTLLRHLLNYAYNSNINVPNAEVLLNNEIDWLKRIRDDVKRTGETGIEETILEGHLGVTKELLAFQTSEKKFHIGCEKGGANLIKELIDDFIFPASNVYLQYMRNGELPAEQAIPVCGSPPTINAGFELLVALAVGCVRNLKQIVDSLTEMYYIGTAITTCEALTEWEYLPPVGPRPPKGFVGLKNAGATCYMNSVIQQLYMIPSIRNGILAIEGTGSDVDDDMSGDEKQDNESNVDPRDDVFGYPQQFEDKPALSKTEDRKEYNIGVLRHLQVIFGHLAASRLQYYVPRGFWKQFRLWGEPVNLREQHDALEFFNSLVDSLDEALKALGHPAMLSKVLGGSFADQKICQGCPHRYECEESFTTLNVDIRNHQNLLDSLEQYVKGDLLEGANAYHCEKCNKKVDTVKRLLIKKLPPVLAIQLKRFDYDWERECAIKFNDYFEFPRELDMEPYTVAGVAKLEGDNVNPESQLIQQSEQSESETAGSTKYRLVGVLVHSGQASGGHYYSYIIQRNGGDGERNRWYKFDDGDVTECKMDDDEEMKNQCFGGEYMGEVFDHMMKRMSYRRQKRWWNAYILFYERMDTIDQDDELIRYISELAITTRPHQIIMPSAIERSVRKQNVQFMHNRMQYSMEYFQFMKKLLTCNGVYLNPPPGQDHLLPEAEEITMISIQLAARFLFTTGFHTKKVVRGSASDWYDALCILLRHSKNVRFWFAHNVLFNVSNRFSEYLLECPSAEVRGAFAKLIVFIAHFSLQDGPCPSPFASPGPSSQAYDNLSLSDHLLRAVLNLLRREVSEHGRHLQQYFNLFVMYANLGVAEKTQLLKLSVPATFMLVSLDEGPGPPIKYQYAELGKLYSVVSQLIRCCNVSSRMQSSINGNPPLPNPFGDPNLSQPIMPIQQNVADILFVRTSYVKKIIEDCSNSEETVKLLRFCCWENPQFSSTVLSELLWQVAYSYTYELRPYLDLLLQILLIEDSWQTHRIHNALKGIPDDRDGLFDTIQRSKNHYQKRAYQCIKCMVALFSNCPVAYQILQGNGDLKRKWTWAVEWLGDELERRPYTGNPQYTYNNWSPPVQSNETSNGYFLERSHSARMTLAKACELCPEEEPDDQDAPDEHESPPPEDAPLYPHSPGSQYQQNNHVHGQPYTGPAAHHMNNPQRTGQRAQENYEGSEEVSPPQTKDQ

Take `NCc1ccc(OC(=O)Oc2ccc3ccccc3c2)cc1`: the inhibition result in [1], in [2], in experiment [7] and in [10] was “Active” each time. For the same molecule, the inhibition entry in [3], in experiment [6] and in experiment [9] was “inactive” in each case. Moreover, the Ratio in [4] was 0.4; in [5] it was 0.3. The K in [8] came out at 49 M⁻¹ s⁻¹. For the same molecule, the result in experiment [11] was Active.
